CSN deneddyl inh – inhibitors of human CSN-mediated cullin deneddylation | Purified CSN, SCF-Nedd8-OG deneddylation, fluorescence polarization | AID 651999 | hit rate 0.38% among 360,000 | inhibition, % at 12.5 µM | Q92905;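 active = pattern-corrected inhibition above about 35%, with an unprinted fluorescence ratio check between 0.5 and 1.5, limit read from the data, passing the limit was not always enough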;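 note: 0% = enzyme with substrate and 100% = substrate without enzyme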
Target sequence (Q92905 whole entry, looked up, one chain of several): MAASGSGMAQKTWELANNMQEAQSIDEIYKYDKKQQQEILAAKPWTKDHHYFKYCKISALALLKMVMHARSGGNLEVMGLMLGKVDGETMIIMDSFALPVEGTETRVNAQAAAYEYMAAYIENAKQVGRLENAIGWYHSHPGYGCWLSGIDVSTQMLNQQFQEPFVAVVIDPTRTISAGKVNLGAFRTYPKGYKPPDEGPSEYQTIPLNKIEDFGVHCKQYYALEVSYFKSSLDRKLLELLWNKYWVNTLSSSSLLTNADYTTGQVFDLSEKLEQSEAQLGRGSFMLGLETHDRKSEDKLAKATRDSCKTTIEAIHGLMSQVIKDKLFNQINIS
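Assay system: Purified human Csn5 enzyme expressed in HEK293T cells | Amount: Enzyme 0.24 nM | Measured by: Fluorescence polarization readout | Medium: Tris/NaCl/DTT buffer, pH 7.5 | Compound dosing: One concentration, 12.5 µM, 0.25% DMSO | Times: 90 min incubation of compound, enzyme and substrate at room temperature | Control set: no-enzyme wells high, enzyme-with-substrate wells low | Read-out: % inhibition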
Rpn11 inh – inhibitors of human proteasome Rpn11 | O00487 | human 26S proteasome, Ub4-pepOG fluorescence polarization; 20S core pre-blocked with epoxomicin | inhibition, % at 20 µM | hit rate 0.59% among 360,000 | AID 588493;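 active = inhibition at 20 µM, scaled to each plate's controls, above about 33%, limit read from the data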
TPT1 inhibitor – C. albicans TPT1 enzyme inhibition; AID 1962; inhibition, % at 5 µM; hit rate 0.81% among 300,000; recombinant caTPT1, FP RNA substrate dephosphorylation;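 active = inhibition above the mean of all tested compounds plus 3 SD, set per screening campaign, cut at about 24% in these data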;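 note: plate controls were DMSO alone for no effect and ferristatin control at 100 nM for full effect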
HNF4A DNA FP – change in binding of human HNF4 alpha to DNA; HNF4a-FITC DNA binding, fluorescence polarization, 1 h; activity change, % at 10 µM; hit rate 0.3% among 360,000; AID 1224865; in the data active = activity change above about 30%, passing the limit was not always enough
caTPT1 confirm – confirmation of Candida albicans TPT1 inhibitors | inhibition, % at 5 µM | AID 2149 | shares compounds with TPT1 inhibitor | hit rate 74% among 2,400 | recombinant caTPT1, fluorescence polarization, RNase T1 coupled;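 active = inhibition above the primary screen limit, the mean inhibition of all tested compounds plus 3 SD, cut at about 25% in these data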
RNase T1 counter – RNase T1 inhibition in TPT1 counter-screen; hit rate 83% among 2,400; shares compounds with TPT1 inhibitor; inhibition, % at 5 µM; RNase T1 cleavage, fluorescence polarization, 1536-well;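 active = inhibition above the solvent-only control well mean plus 3 SD, limit set per screening run, cut at about 23% in these data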;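 note: plate controls were DMSO wells with enzyme for no effect and wells without RNase T1 for full effect; inhibitors block cleavage so intact labeled substrate keeps polarization high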
Target sequence (P00651 whole entry, looked up): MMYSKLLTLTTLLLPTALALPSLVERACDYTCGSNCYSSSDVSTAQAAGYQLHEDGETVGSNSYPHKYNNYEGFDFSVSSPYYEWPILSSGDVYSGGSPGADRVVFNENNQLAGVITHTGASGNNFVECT
Starred values were filed as active, the others as inactive; x = no result given. Compounds with a hit are over-represented: about 1.5% of the library has one in this group of screens.

SMILES	CSN deneddyl inh	Rpn11 inh	TPT1 inhibitor	HNF4A DNA FP	caTPT1 confirm	RNase T1 counter
C/C(=N/Nc1nc(-c2ccccc2F)nc2ccccc12)c1ccccc1O	-2.7	-1.3	31.7*	7.1	35.8*	50.7*
COc1ccc(/C=C2\CC/C(=C\c3ccc(OC)c(OC)c3)C2=O)cc1OC	15.3	-7.9	2.9	6.5	x	x
Cc1cc(C)c(C#N)c(SCCN2CCCCC2)n1	3.5	-4.0	x	-0.5	x	x
CC(C)(C)c1ccc(C(=O)NNc2cc(N3CCCCC3)nc(N3CCCCC3)n2)cc1	1.2	9.9	45.4*	-4.9	10.0	11.6
N#C/C(=C\c1cc(O)c(O)c(O)c1)C(N)=O	13.8	19.7	33.2*	1.9	27.1*	35.9*
O=c1cc(-c2ccccc2)nc2cc(-c3ccco3)[nH]n12	5.9	8.8	-6.2	-3.1	x	x
CCNC(=O)CSC1=N/C(=C\c2ccc(O)c(OCC)c2)C(=O)N1c1ccc(OC(F)F)cc1	46.8*	x	90.3*	89.7*	102.0*	97.4*
O=C(N/N=C/c1ccc(N2CCOCC2)s1)c1ccc(NS(=O)(=O)c2cccs2)cc1	5.2	x	28.8*	29.4	77.8*	89.9*
O=C1N/C(=C/c2ccc(N3CCOCC3)cc2)C(=O)N1Cc1ccc(F)cc1	1.9	0.0	-5.0	-3.1	x	x
CCNc1ccc(Br)cc(C(=O)/C=C/c2ccccc2Cl)c1=O	34.6	11.4	52.8*	-9.1	88.4*	94.2*
Cc1nn(-c2ccccc2)c(Cl)c1/C=C1\SC(=S)N(CCCCCC(=O)O)C1=O	12.3	1.9	-0.4	-2.0	x	x
Cc1ccccc1C(=O)N1CCN(c2ccc(NC(=O)c3cccnc3Cl)cc2)CC1	7.7	-19.3	94.5*	4.0	4.9	5.4
Cc1ccc(F)c(N=Cc2c(O)c3ccccc3oc2=O)c1	0.6	8.2	0.0	1.7	x	x
CC1=[N+](C)N(c2ccccc2)C(=O)C1N=Cc1c(Cl)cccc1Cl (centres undefined)	-1.3	-0.4	132.7*	1.1	6.7	11.5
COc1cc(/C=C2\C(=O)NN(c3ccccc3)C2=O)ccc1OCC(N)=O	x	x	-3.5	x	x	x
CCOc1cc(/C=C2/C(=N)N3C(=NC2=O)SN=C3S(C)(=O)=O)ccc1OS(=O)(=O)c1ccccc1	11.6	26.1	15.0	7.3	x	x
COC(=O)c1cccc(CSc2nc(-c3ccccc3)c(C#N)c(=O)[nH]2)c1	1.4	1.7	80.6*	1.1	5.8	8.7
Cc1ccc(S(=O)(=O)c2cc3ccccc3nc2N)cc1	4.7	0.8	3.6	2.2	x	x
CCN(Cc1ccc(O)cc1)CC1CCCN(CCc2cccc(F)c2)C1 (centres undefined)	-6.0	-4.7	4.9	0.2	x	x
Nc1c(C(=O)N/N=C/c2ccccc2Cl)oc2nc(-c3ccccc3)cc(-c3ccco3)c12	1.8	x	71.5*	64.5	91.6*	95.5*
COC(=O)c1cc(NC(=O)c2ccccc2)c(=O)oc1C/C=N\OCc1ccc(Cl)cc1Cl	15.9	x	30.9*	23.5	27.9*	35.7*
COc1ccc(C(=O)OCC(=O)c2ccc3c(c2)NC(=O)CO3)cc1S(=O)(=O)N1CCOCC1	0.5	-7.7	x	-2.2	x	x
CCc1ccc(C2C(C#N)=C(N)SC(N)=C2C#N)cc1	-37.2	x	105.8*	140.5	73.0*	85.6*
Cc1nc(NC(=O)C(C)(C)C)sc1C(=O)Cn1cc(-c2ccc(C(C)(C)C)cc2)nn1	-0.5	x	x	5.2	x	x
CCN(CC)c1ccc(/C=C(\C#N)C(=O)c2ccc(Br)cc2)cc1	-95.4	-44.1	137.1*	-91.5	104.2*	103.0*
CCN1CC2=C(OC(N)=C(C#N)C2c2cccs2)/C(=C/c2cccs2)C1 (centres undefined)	18.2	38.5	34.0*	9.9	24.9*	36.0*
CCC1(c2ccc(Cl)cc2)NC(=O)N(CC(=O)NC2CCCC(C)C2C)C1=O (centres undefined)	-3.9	2.4	x	-0.8	x	x
O=[N+]([O-])c1cccc(-c2nc(-c3cccs3)c(-c3cccs3)[nH]2)c1	3.3	-6.3	-0.6	14.5	x	x
C=CCn1c(NS(=O)(=O)c2ccccc2)c(S(=O)(=O)c2ccc(C)cc2)c2nc3ccccc3nc21	0.7	1.3	3.3	4.7	x	x
O=C1S/C(=C\c2ccc(N3CCOCC3)o2)C(=O)N1Cc1ccc(F)cc1	115.3	x	141.6*	130.1	168.3*	164.7*

Bioassay records as filed in PubChem BioAssay.
